Legend:
Acetylcholinesterase [1] = target: Acetylcholinesterase (Homo sapiens, UniProt P22303); test: Inhibition of human erythrocytes AChE using acetylthiocholine iodide as substrate preincubated for 5 mins followed by substrate addition measured at 1 to 3 mins time interval by Ellman's method
Cholinesterase [2] = target: T1, Cholinesterase (Homo sapiens, UniProt P06276); test: Inhibition of human serum BuChE at 100 uM using S-butyrylthiocholine iodide as substrate preincubated for 5 mins followed by substrate addition measured at 1 to 3 mins time interval by Ellman's method
In short: (§1)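 Ellman assay: compound diluted in 50 mM Tris-HCl pH 8.0 with 0.1 M NaCl, 0.02 M MgCl2 (DMSO 1%). Preincubated 5 min at 37°C with 1.5 mM DTNB and BuChE (0.12 U/mL in Tris with 0.1% BSA); 15 mM S-butyrylthiocholine iodide added; absorbance at 405 nm read at 0, 1, 2, 3 min.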

Homo sapiens [3] = species: Homo sapiens; test: Selectivity index, ratio of IC50 for human serum BuChE to IC50 for human erythrocytes AChE
Acetylcholinesterase [4] = target: Acetylcholinesterase (Electrophorus electricus, UniProt O42275); test: Inhibition of electric eel AChE using acetylthiocholine iodide as substrate preincubated for 5 mins followed by substrate addition measured at 1 to 3 mins time interval by Ellman's method
Homo sapiens [5] = species: Homo sapiens; test: Selectivity index, ratio of IC50 for recombinant human MAO-A to IC50 for recombinant human MAO-B
[6] = target: T2, Amine oxidase [flavin-containing] A (Homo sapiens, UniProt P21397); test: Inhibition of recombinant human MAO-A assessed as reduction in H2O2 production at 100 uM using p-tyramine as substrate preincubated for 15 mins followed by substrate addition by Amplex red reagent based fluorescence assay
T2 sequence (P21397 whole entry): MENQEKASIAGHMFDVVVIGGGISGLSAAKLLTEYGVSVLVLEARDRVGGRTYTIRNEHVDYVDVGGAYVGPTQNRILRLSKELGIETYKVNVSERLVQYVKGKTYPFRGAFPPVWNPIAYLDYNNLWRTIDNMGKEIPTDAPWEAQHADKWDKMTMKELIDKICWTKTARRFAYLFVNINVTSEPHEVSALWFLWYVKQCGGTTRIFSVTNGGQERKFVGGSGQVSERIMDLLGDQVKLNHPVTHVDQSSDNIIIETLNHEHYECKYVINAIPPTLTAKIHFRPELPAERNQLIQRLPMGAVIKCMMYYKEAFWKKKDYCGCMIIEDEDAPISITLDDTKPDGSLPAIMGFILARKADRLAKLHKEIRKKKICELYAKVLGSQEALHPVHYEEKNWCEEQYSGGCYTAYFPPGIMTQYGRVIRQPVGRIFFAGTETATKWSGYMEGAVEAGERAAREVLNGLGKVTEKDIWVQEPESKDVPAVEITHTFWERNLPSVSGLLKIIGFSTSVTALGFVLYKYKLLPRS
In short: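 Human MAO-A or MAO-B, each set to the same control reaction velocity. Preincubated with compound 15 min at 37°C in the dark, in sodium phosphate buffer with DMSO. Then 200 μM Amplex Red (final) added with 1 U/mL HRP and 1 mM p-tyramine. Resorufin fluorescence read at 37°C (ex 545/em 590 nm), background from enzyme-free wells subtracted. Run in triplicate, mean ± SD.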

[7] = Selectivity index, ratio of IC50 for equine serum BuChE to IC50 for electric eel AChE
Cholinesterase [8] = target: T3, Cholinesterase (Equus caballus, UniProt P81908); test: Inhibition of equine serum BuChE using S-butyrylthiocholine iodide as substrate preincubated for 5 mins followed by substrate addition measured at 1 to 3 mins time interval by Ellman's method; type: ADME
[9] = target: T4, Amine oxidase [flavin-containing] B (Homo sapiens, UniProt P27338); test: Inhibition of recombinant human MAO-B assessed as reduction in H2O2 production using p-tyramine as substrate preincubated for 15 mins followed by substrate addition by Amplex red reagent based fluorescence assay
T4 sequence (P27338 whole entry): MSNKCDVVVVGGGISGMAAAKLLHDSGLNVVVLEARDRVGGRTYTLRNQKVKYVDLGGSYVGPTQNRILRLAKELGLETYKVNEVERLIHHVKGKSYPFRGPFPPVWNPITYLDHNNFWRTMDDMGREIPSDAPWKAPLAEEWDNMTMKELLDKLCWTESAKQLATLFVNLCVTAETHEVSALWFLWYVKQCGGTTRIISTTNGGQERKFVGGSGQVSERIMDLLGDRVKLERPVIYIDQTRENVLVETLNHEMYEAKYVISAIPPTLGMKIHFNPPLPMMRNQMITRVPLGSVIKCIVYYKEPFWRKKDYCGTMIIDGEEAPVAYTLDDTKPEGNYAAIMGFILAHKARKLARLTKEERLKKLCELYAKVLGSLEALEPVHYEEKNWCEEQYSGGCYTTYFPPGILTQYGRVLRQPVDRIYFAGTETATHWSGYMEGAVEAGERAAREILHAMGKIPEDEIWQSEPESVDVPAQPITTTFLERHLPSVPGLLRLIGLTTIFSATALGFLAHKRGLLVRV
In short: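 Human MAO-A or MAO-B, each set to the same control reaction velocity. Preincubated with compound 15 min at 37°C in the dark, in sodium phosphate buffer with DMSO. Then 200 μM Amplex Red (final) added with 1 U/mL HRP and 1 mM p-tyramine. Run in triplicate, mean ± SD.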

[10] = target: T2, Amine oxidase [flavin-containing] A; test: Inhibition of recombinant human MAO-A assessed as reduction in H2O2 production using p-tyramine as substrate preincubated for 15 mins followed by substrate addition by Amplex red reagent based fluorescence assay
Cholinesterase [11] = target: T1, Cholinesterase; test: Inhibition of human serum BuChE using S-butyrylthiocholine iodide as substrate preincubated for 5 mins followed by substrate addition measured at 1 to 3 mins time interval by Ellman's method; type: ADME
Cholinesterase [12] = target: T3, Cholinesterase; test: Inhibition of equine serum BuChE at 100 uM using S-butyrylthiocholine iodide as substrate preincubated for 5 mins followed by substrate addition measured at 1 to 3 mins time interval by Ellman's method; conditions: horse; in short: as §1

T1 sequence (P06276 whole entry): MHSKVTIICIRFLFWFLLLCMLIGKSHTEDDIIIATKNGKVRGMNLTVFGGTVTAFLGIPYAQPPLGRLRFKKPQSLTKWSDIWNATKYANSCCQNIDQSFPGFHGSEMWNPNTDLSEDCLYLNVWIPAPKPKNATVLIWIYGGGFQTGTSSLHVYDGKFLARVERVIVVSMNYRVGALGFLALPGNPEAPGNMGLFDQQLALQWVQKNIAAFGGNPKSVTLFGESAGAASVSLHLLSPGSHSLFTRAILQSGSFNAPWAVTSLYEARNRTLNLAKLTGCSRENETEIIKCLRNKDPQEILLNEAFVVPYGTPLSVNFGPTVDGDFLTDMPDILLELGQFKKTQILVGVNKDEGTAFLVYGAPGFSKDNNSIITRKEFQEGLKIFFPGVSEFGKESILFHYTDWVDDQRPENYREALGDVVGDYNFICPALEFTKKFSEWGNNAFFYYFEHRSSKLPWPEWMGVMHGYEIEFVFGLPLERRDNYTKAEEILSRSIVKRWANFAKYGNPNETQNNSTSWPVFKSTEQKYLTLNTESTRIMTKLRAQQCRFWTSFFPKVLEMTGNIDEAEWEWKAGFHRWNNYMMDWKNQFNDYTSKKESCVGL
Chain of Acetylcholinesterase (Electrophorus electricus, UniProt O42275) (O42275 whole entry): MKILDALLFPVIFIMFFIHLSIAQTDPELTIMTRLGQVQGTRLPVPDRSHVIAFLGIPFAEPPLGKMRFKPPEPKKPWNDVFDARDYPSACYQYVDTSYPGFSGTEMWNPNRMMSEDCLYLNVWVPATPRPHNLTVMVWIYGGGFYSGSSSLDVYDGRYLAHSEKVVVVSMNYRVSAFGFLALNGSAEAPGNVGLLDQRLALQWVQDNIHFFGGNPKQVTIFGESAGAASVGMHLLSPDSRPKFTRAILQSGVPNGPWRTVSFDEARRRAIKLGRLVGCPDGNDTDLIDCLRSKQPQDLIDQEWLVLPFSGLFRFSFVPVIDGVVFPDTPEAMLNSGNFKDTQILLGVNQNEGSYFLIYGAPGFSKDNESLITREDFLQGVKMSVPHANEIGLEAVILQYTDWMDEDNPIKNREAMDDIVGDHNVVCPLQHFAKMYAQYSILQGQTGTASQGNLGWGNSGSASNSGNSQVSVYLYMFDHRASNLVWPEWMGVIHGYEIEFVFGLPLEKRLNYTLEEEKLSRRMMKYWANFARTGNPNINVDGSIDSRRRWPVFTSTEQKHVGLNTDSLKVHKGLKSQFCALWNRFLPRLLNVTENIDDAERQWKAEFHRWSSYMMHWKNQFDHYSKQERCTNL
T3 sequence (P81908 whole entry): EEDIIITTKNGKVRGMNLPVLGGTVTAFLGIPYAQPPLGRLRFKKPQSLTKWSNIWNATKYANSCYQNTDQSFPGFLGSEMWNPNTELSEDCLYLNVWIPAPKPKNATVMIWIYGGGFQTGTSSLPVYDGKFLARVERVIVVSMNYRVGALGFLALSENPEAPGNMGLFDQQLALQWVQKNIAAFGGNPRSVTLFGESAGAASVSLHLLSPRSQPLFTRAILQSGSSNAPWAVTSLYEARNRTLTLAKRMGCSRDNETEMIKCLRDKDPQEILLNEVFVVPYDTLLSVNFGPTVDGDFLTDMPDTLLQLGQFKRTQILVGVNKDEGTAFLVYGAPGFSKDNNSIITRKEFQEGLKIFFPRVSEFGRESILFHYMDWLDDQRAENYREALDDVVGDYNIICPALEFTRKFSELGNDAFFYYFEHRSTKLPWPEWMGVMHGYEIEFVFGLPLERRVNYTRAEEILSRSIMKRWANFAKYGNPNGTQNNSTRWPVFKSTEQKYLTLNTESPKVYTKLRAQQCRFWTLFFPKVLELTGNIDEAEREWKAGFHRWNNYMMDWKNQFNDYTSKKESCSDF
Chain of Acetylcholinesterase (Homo sapiens, UniProt P22303) (P22303 whole entry): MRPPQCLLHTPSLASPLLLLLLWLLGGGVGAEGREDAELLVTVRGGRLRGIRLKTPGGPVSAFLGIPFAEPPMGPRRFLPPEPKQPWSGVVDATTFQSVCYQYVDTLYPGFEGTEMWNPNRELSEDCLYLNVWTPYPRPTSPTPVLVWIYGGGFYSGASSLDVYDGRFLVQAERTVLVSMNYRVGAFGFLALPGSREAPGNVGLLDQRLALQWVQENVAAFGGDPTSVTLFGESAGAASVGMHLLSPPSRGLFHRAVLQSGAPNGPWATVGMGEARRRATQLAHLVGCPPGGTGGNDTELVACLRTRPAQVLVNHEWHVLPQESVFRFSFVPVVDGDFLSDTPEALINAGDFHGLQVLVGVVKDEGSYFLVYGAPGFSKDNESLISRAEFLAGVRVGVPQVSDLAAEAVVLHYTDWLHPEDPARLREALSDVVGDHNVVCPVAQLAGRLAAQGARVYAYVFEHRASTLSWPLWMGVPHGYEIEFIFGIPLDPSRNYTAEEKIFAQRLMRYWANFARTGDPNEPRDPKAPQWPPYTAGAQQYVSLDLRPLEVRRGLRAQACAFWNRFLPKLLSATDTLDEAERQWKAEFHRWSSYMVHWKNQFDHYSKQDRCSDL

Row | SMILES | IC50 (Acetylcholinesterase [1]) | inhibition (INH) (Cholinesterase [2]) | Ratio IC50 (Homo sapiens [3]) | IC50 (Acetylcholinesterase [4]) | Ratio IC50 (Homo sapiens [5]) | inhibition (INH) [6] | Ratio IC50 [7] | IC50 (Cholinesterase [8]) | IC50 [9] | IC50 [10] | IC50 (Cholinesterase [11]) | inhibition (INH) (Cholinesterase [12])
1 | O=C1/C(=C/c2ccc(OCCCN3CCN(Cc4ccccc4)CC3)cc2)COc2ccccc21 | 4.72 µM | Not Active | > 21.2 | 1.02 µM | > 2.59 | Not Active | 87.8 | 89.5 µM | 38.6 µM |  |  | 
2 | CN(C)CCCCOc1ccc(/C=C2\COc3ccccc3C2=O)cc1 |  |  |  | 12.3 µM | > 132 | Not Active | 1.54 | 18.9 µM | 0.756 µM |  |  | 
3 | CCN(CCOc1ccc(/C=C2\COc3ccccc3C2=O)cc1)Cc1ccccc1 |  |  |  | 1.29 µM | > 23.3 | Not Active | 38.3 | 49.4 µM | 4.29 µM |  |  | 
4 | CCN(CC)CCOc1cccc(/C=C2\COc3ccccc3C2=O)c1 | 30.3 µM |  | 0.34 | 4.16 µM | 97.1 |  | 0.403 | 1.68 µM | 0.824 µM | 80 µM | 10.3 µM | 
5 | CN(CCCCCCOc1ccc(/C=C2\COc3ccccc3C2=O)cc1)Cc1ccccc1 | 40.9 µM |  | 0.489 | 1.77 µM | > 1 | Not Active | 28.7 | 50.7 µM | > 100 µM |  | 20 µM | 
6 | CN(C)CCCOc1ccc(/C=C2\COc3ccccc3C2=O)cc1 |  |  |  | 5.21 µM | > 2280 | Not Active | 3.9 | 20.3 µM | 0.0438 µM |  |  | 
7 | O=C1/C(=C/c2ccc(OCCN3CCN(Cc4ccccc4)CC3)cc2)COc2ccccc21 |  |  |  | 21 µM | > 1.03 | Not Active | 1.5 | 31.5 µM | 97.5 µM |  |  | 
8 | CCN(CCCOc1ccc(/C=C2\COc3ccccc3C2=O)cc1)Cc1ccccc1 |  |  |  | 29.4 µM |  |  | 0.583 | 17.2 µM | 1.59 µM |  |  | 
9 | CCN(CC)CCOc1ccc(/C=C2\COc3ccccc3C2=O)cc1 | 3.29 µM |  | 7.17 | 1.03 µM | 1220 |  | 28 | 28.9 µM | 0.0381 µM | 46.6 µM | 23.6 µM | 
10 | CCN(CC)CCOc1ccccc1/C=C1\COc2ccccc2C1=O |  |  |  | 65.3 µM | > 2.64 | Not Active | 0.176 | 11.5 µM | 43.8 µM |  |  | 
11 | CN1CCN(CCCOc2ccc(/C=C3\COc4ccccc4C3=O)cc2)CC1 |  |  |  | 10.1 µM | > 4.41 | Not Active | 1.53 | 15.4 µM | 22.7 µM |  |  | 
12 | O=C1/C(=C/c2ccc(OCCCCCCN3CCN(Cc4ccccc4)CC3)cc2)COc2ccccc21 |  |  |  | 60.8 µM | > 1 | Not Active | > 1.65 |  | > 100 µM |  |  | Not Active
13 | CN(C)CCOc1ccccc1/C=C1\COc2ccccc2C1=O |  |  |  | 65.3 µM | > 1 | Not Active | 0.154 | 10 µM | > 100 µM |  |  | 
14 | CCN(CC)CCCCOc1ccc(/C=C2\COc3ccccc3C2=O)cc1 | 14.1 µM |  | 0.801 | 6.1 µM | 18.5 |  | 0.756 | 4.61 µM | 2.86 µM | 52.9 µM | 11.3 µM | 
15 | CN(C)CCCCCCOc1ccc(/C=C2\COc3ccccc3C2=O)cc1 |  |  |  | 12.8 µM | 12.1 |  | 0.712 | 9.12 µM | 3.22 µM | 39.1 µM |  | 
16 | CCN(CC)CCCOc1ccc(/C=C2\COc3ccccc3C2=O)cc1 |  |  |  | 3.2 µM | 379 |  | 2.58 | 8.27 µM | 0.166 µM | 62.9 µM |  | 
17 | CN1CCN(CCCCCCOc2ccc(/C=C3\COc4ccccc4C3=O)cc2)CC1 |  |  |  | 32.3 µM | > 16.1 | Not Active | 0.843 | 27.3 µM | 6.24 µM |  |  | 
18 | CN(C)CCCOc1cccc(/C=C2\COc3ccccc3C2=O)c1 | 25.7 µM |  | 1.53 | 4.97 µM | 1940 |  | 0.435 | 2.16 µM | 0.0484 µM | 93.7 µM | 39.3 µM | 
19 | CN(C)CCCOc1ccccc1/C=C1\COc2ccccc2C1=O |  |  |  | 75.1 µM | > 1 | Not Active | 0.116 | 8.74 µM | > 100 µM |  |  | 
20 | CN(CCCOc1ccc(/C=C2\COc3ccccc3C2=O)cc1)Cc1ccccc1 |  |  |  | 52.3 µM | > 114 | Not Active | 0.369 | 19.3 µM | 0.88 µM |  |  | 
21 | CCN(CCCCCCOc1ccc(/C=C2\COc3ccccc3C2=O)cc1)Cc1ccccc1 |  |  |  | 17 µM | > 1 | Not Active | 2.36 | 40 µM | > 100 µM |  |  | 
22 | CN(C)CCOc1cccc(/C=C2\COc3ccccc3C2=O)c1 | 1.41 µM |  | 3.15 | 1.04 µM | 66.5 |  | 8.05 | 8.37 µM | 0.571 µM | 38 µM | 4.44 µM | 
23 | CN(CCOc1ccc(/C=C2\COc3ccccc3C2=O)cc1)Cc1ccccc1 |  |  |  | 19.3 µM | > 43.8 | Not Active | 2.14 | 41.5 µM | 2.28 µM |  |  | 
24 | CN1CCN(CCCCOc2ccc(/C=C3\COc4ccccc4C3=O)cc2)CC1 |  |  |  | 13 µM | > 6.1 | Not Active | 0.799 | 10.4 µM | 16.4 µM |  |  | 
25 | CCN(CC)CCCCCCOc1ccc(/C=C2\COc3ccccc3C2=O)cc1 | 1.85 µM |  | 2.3 | 3.75 µM | 13.1 |  | 1.29 | 4.83 µM | 2.9 µM | 37.8 µM | 4.25 µM | 
26 | CCN(CC)CCCOc1cccc(/C=C2\COc3ccccc3C2=O)c1 |  |  |  | 14.1 µM | 3.55 |  | 0.0732 | 1.03 µM | 18.2 µM | 64.7 µM |  | 

— ChEMBL document CHEMBL4261537, “Synthesis and pharmacological evaluation of multi-functional homoisoflavonoid derivatives as potent inhibitors of monoamine oxidase B and cholinesterase for the treatment of Alzheimer's disease” (Medchemcomm, 2017)
